# Source: PubChem
# An excerpt weighted towards active compounds, which were near 3.5% of everything screened.
# RAM network inh: yeast RAM network inhibition. S. cerevisiae dse1pr::URA3 reporter, 5-FOA growth OD615, 2 d; analog-sensitive cbk1-as2 kinase mutant strain. inhibition, % at 50 µM. actives 1.8% (n = 190,000). AID 868;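 active = inhibition above a set limit, 3 SD over mean compound inhibition, cut at about 8.4% in these data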;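 note: inhibition rescues growth on 5-FOA so higher OD means more RAM inhibition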
# bCat nuc transl: beta-catenin nuclear translocation modulation; actives 0.3% (n = 190,000); nuclear translocation activity, % at 5 µM; HeLa beta-catenin nuclear translocation, immunofluorescence imaging;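 active = nuclear translocation activity above 50% at 5 µM, with a well cell count of 50 or more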;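 note: per-cell ratio of nuclear to cytoplasmic median beta-catenin stain intensity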
#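 System: HeLa cells, endogenous beta-catenin; compound dosing: 5 µM primary single dose, 0.1% DMSO, 0.02–20 µM confirmation series; incubation: 24 h compound exposure at 37°C, 5% CO2; signal: beta-catenin immunofluorescence imaging with DAPI; evaluation: % activation, nuclear-to-cytoplasmic median beta-catenin signal ratio per cell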
# BB579 growth dn: yeast BB579 growth reduction in restrictive medium; S. cerevisiae BB579 growth, OD615, 48 h; inhibition, % at 10 µM; actives 0.51% (n = 140,000);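 active = inhibition above a set limit, 3 SD over the mean compound inhibition, cut at about 44% in these data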
#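 Test system: S. cerevisiae DeaD strain BB579 yeast; Medium: restrictive CSMM-D medium; Compound: one dose, 10 µM compound with 0.25% DMSO; Incubation: 4 h cell preincubation, 48 h compound exposure, 30 °C humidified; Signal: OD at 615 nm; Benchmarks: amphotericin B at 10 µg/mL as positive control.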
# Yeast lifespan up: yeast lifespan extension. S. cerevisiae growth with nicotinamide, OD615; deaD strain in restrictive glucose medium. inhibition of the nicotinamide effect, % at 10 µM. actives 0.68% (n = 130,000). AID 775;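 active = inhibition above a set limit, placed 3 SD over the median of all compounds, cut at about 26% in these data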
#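 Buffer or medium: CSMM-D glucose medium, restrictive; test system: modified budding yeast, DeaD strain; compound: single dose 10 µM compound, 0.25% DMSO; schedule: culture preincubation 4 h, compound exposure 48 h, both 30 °C; detection: optical density (absorbance) at 615 nm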
# Efa HMGR inh: inhibitors of class II HMG-CoA reductase from Enterococcus faecalis | purified E. faecalis HMGR, NADPH absorbance 340 nm kinetic | inhibition, % at 10 µM | actives 0.41% (n = 190,000);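 active = inhibition above a set limit, the median over all tested compounds plus 3 SD, cut at about 9.5% in these data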;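 note: enzyme runs in reverse so mevalonate oxidation gives rising NADPH absorbance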
# MT stabilize HCS: stabilizes microtubules in HeLa cells | HeLa tubulin immunostaining HCS, 24 h; share of cells brighter than vehicle mean+2SD | % tubulin-high responders, % at 10 µM | actives 0.83% (n = 200,000);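 active = plate Z-score above 3 for both tubulin-high and condensed-nucleus cell shares, with cell loss under 80%, at 10 µM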;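 note: anti alpha tubulin signal scored within the nucleus-defined area of each cell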
# Hits are given with their value; – = inactive; · = no result given.
SMILES,RAM network inh,bCat nuc transl,BB579 growth dn,Yeast lifespan up,Efa HMGR inh,MT stabilize HCS
CCOC(=O)c1nn(-c2ccccc2)c2nnc(Cc3ccc(C)cc3)c(=O)n12,–,–,–,–,–,–
O=C(NCC1CCCN(C(=O)c2cscn2)C1)c1ccccc1Cl (stereo not drawn),–,–,·,·,10,·
C=CCn1c(C)cc(C2=NNC(=NCc3ccccc3)SC2)c1C,–,–,·,·,–,15.4
Cc1ccc(NC(=O)c2cc3c(=O)oc4ccc(C)cc4c3s2)nc1,·,–,·,·,·,·
COCCCN1C(=O)C(O)=C(C(=O)c2ccco2)C1c1ccc(Br)cc1 (stereo not drawn),9.1,–,–,–,–,–
C=CCNC(=O)C1COc2ccccc2O1 (stereo not drawn),·,–,·,·,·,·
S=C1NC2(CCCCC2)NN1c1ccccc1,–,–,·,·,–,–
N#CCC(=O)c1ccccc1Oc1ccc(Cl)cc1,–,–,·,·,–,–
O=C(O)C1CCC(Cn2c(SCc3cc(=O)n4cc(Cl)ccc4n3)nc3ccsc3c2=O)CC1 (stereo not drawn),9.2,–,·,·,–,–
O=C1c2ccccc2C(=O)N1CSc1nnnn1-c1ccccc1,–,·,–,–,–,–
COc1cccc(COC(=O)c2nn(-c3ccccc3)nc2N)c1,9.7,–,·,·,–,–
CCCCCCCNC(=O)C1CC(=O)N(C)C(=Nc2ccc(OC)cc2)S1 (stereo not drawn),9.3,–,–,–,–,–
CCOC(=O)/C(N=Nc1ccc2c(c1)OCO2)=C(\C)O,–,–,·,·,–,–
O=C(CSc1nc2ccccc2s1)N/N=C/c1ccc(C(=O)O)cc1,10,–,·,·,–,–
COc1ccc(S(=O)CC(=O)Nc2ccc(Cl)cc2Cl)cc1 (stereo not drawn),–,–,·,·,–,–
Cc1cccc(C)c1N1CCN(S(=O)(=O)c2ccc(F)cc2)CC1,9.2,–,–,–,–,–
Cc1ccc2[nH]c(=O)c(CN(Cc3ccco3)C(=O)c3ccncc3)cc2c1,–,–,–,–,–,14.3
CCOC(=O)c1oc2ccc(S(=O)(=O)n3nc(-c4ccc(C)cc4)cc3N)cc2c1C,–,·,–,–,–,–
O=C(c1ccc(COc2c(F)c(F)cc(F)c2F)o1)N1CCN(c2ccccc2)CC1,11,–,–,·,–,–
CC(C)CCNC(=O)CCCc1ccccc1,–,–,·,·,–,–
CCOC(=O)c1nn(-c2ccc(OCC)cc2)c2nc(-c3ccco3)c(C#N)c(=O)n12,–,–,–,–,–,–
CN(C)c1ccc(C(=O)n2nnc3ccccc32)cc1,–,–,–,–,–,–
COC(=O)CSC1=C(C#N)C(c2ccc(F)cc2)CC(=O)N1 (stereo not drawn),–,–,–,–,–,–
CSc1cccc(NC(=O)C2(S(=O)(=O)c3ccc(C)cc3)CC2)c1,–,–,·,·,–,–
CC(=O)c1c(C)[nH]c(C(=O)OC2CCCCC2=O)c1C (stereo not drawn),–,–,–,142,–,–
SMILES,RAM network inh,bCat nuc transl,BB579 growth dn,Yeast lifespan up,Efa HMGR inh,MT stabilize HCS
Cc1ccc(C(=O)Nc2ccccc2Oc2ccccc2)cc1[N+](=O)[O-],10.7,·,–,–,–,–
COc1ccc(C2/C=C\CN(Cc3ccc(N(C)C)cc3)CC(=O)N2Cc2ccc(F)cc2)cc1 (stereo not drawn),·,–,·,·,·,·
COc1ccc(/C=C2/SC(=O)N(CCNC(=O)C3CCCN3C(=O)c3cccs3)C2=O)cc1 (stereo not drawn),–,·,–,–,–,–
N/C(=N\OC(=O)c1ccc(Cl)cc1Cl)c1ccccc1,–,–,96,–,–,–
COC(=O)C1=C(C)N(Cc2ccco2)C(=O)/C1=C\c1ccc([N+](=O)[O-])cc1,10.0,–,·,·,10.1,–
COc1cccc(C(=O)NN2C(=S)N(c3ccccc3)C(=O)C2CC(N)=O)c1 (stereo not drawn),·,–,·,·,·,·
Cc1ccc(NCC(O)C(O)C(O)CO)cc1C (stereo not drawn),–,–,–,–,–,–
Cc1ccccc1N=Cc1cccc(O)c1O,–,–,97.3,–,–,–
CC1=NN(Cc2ccccc2)C(=O)C1C(c1ccc(Cl)cc1)C(C#N)C#N (stereo not drawn),–,–,–,41,–,–
Cc1nc([N+](=O)[O-])c(Sc2nc3ccccc3n2C)n1Cc1ccccc1,–,–,–,–,–,–
CCN(CC)S(=O)(=O)c1ccc(NC(=O)CSc2cccc[n+]2[O-])cc1,–,–,65,–,–,–
CCN(CC)C(=O)CSc1nc(-c2cccs2)cc(-c2cccs2)c1C#N,8.4,–,–,·,–,–
NS(=O)(=O)c1ccc(NS(=O)(=O)c2ccc(NC(=S)Nc3ccccc3)cc2)cc1,–,–,–,–,–,–
Cc1cccc(CSc2ncnc3nc[nH]c23)c1,–,–,–,–,–,–
Cc1ccc2nc(-c3cc(N)cc(N)c3)oc2c1,–,–,–,–,14,–
CCCCCc1ccc(OCCCC[n+]2cccc(C)c2)c(CCCCC)c1,–,–,·,·,–,56.1
CCOC(=O)c1cnn(-c2nc(-c3ccc(F)cc3)cs2)c1C(F)(F)F,9.2,·,–,–,–,–
CCOC(=O)c1ccc2c(c1)n(CCO)c(C)[n+]2CC,–,–,–,71,–,–
O=C(Nc1ccc(Cl)cc1)/C(=C/c1cccc(O)c1)c1nc2ccccc2s1,8.5,–,–,–,–,–
Cc1csc(SC(C)c2nc3scc(-c4ccccc4)c3c(=O)[nH]2)n1 (stereo not drawn),·,–,·,·,·,·
COC(=O)N/N=C/c1c(C)nn(-c2cccc(Cl)c2)c1Cl,–,–,–,–,–,–
O=C(c1sc(N2CCOCC2)nc1-c1ccccc1)N1CCCCC1,–,–,–,–,–,–
Cc1cc2c(cc1C)C(c1cc(Br)ccc1F)CC(=O)N2 (stereo not drawn),–,–,–,–,–,27
O=C(O)CSc1nc(-c2ccccc2)nc2c1oc1ccccc12,9.8,–,–,–,–,–
O=C(O)c1cc(-c2c[nH]c3ccccc23)nc2cc3ccccc3cc12,·,–,·,·,·,·
O=C(N/N=C/c1ccc2c(c1)OCO2)C1COc2ccccc2O1 (stereo not drawn),–,–,–,–,–,41
C=CCn1c(SCc2ccccc2)nc2scc(-c3ccc(C)o3)c2c1=O,11,·,–,–,–,–
CCN=c1scc(C)n1/N=C/c1ccc(O)c(O)c1O,–,–,–,–,–,–
